Reference: ChEMBL document CHEMBL4765436, “Discovery, structure-activity relationship study and biological evaluation of 2-thioureidothiophene-3-carboxylates as a novel class of C-X-C chemokine receptor 2 (CXCR2) antagonists” (Eur J Med Chem, 2020)
Calls of active or inactive are those of the source. The rule behind the calls is not given here.

Key:
[1] = biological target: T1, C-X-C chemokine receptor type 2 (Homo sapiens) (UniProt P25025); assay: Antagonist activity at CXCR2 (unknown origin) expressed in HEK293T cells cotransfected with GFP and p22F assessed as inhibition of CXCL8-reduced cAMP production at 10 uM incubated for 10 mins followed by CXCL8 stimulation and measured after 10 mins by luminescence based assay; type: functional, cell-based; conditions: time 20.0 min
T1 sequence (whole entry): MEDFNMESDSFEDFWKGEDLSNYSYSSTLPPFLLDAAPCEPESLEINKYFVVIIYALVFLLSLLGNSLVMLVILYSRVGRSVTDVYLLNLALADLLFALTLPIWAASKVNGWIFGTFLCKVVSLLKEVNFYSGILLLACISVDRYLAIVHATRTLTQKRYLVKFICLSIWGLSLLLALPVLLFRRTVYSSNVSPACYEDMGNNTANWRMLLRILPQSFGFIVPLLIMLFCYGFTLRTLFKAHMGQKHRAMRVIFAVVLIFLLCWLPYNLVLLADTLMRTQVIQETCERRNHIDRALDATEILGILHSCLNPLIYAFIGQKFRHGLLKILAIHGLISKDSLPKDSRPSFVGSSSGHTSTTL
Method in brief: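 293T-CXCR2-GFP-p22F cells express a cAMP-sensitive firefly luciferase. They were seeded at 30000 cells/well overnight in CO2-independent medium with 10% FBS, then incubated with 1% cAMP reagent for 2 h at 37 °C. Cells were pretreated with compound for 10 min, given CXCL8 (50 nM) for 10 min, then stimulated with forskolin (50 μM) until maximal signal (~80 min). Luminescence read-out.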

[2] = biological target: C-X-C chemokine receptor type 4 (Homo sapiens, UniProt P61073); assay: Antagonist activity at CXCR4 (unknown origin) expressed in U2OS cells cotransfected with beta-arrestin/TEV protease fusion protein and beta-lactamase assessed as inhibition of SDF1-alpha-induced beta arrestin2 recruitment preincubated for 30 mins followed by SDF1-alpha stimulation and measured after 5 hrs by FRET based fluorescence/Tango assay
Chain of C-X-C chemokine receptor type 4 (P61073 whole entry, the tested form may be a part): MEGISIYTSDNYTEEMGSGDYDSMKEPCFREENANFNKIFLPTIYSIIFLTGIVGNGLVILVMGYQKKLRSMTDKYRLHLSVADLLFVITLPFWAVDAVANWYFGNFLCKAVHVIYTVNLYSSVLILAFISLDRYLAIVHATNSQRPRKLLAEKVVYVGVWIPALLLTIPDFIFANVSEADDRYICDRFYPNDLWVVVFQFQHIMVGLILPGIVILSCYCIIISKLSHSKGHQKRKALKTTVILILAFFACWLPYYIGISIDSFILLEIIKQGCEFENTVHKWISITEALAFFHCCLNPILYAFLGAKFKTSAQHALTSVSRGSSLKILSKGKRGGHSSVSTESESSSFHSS

[3] = biological target: T1, C-X-C chemokine receptor type 2 (Homo sapiens); assay: Antagonist activity at CXCR2 (unknown origin) expressed in HEK293T cells cotransfected with GFP assessed as inhibition of CXCL8-induced AKT phosphorylation at 10 to 30 uM post CXCL8 treatment by immunoblot assay; type: cell-based; conditions: dose 10-30 µM
[4] = biological target: T1, C-X-C chemokine receptor type 2 (Homo sapiens); assay: Antagonist activity at CXCR2 (unknown origin) expressed in HEK293T cells cotransfected with GFP assessed as inhibition of CXCL8-induced p38 phosphorylation at 10 to 30 uM post CXCL8 treatment by immunoblot assay; type: cell-based; conditions: dose 10-30 µM
Method in brief: (§1)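 293T-CXCR2-GFP cells (5 x 10^5/well) were attached overnight, treated with compounds and lysed in RIPA buffer with protease/phosphatase inhibitors. Lysates were normalized by BCA and resolved on 10% SDS-PAGE. Blots were probed overnight at 4 °C with antibodies (1:500-1:1000) to p-ERK1/2, p-JNK, p-cJUN or p-p38, then with a fluorescent secondary antibody, and imaged by infrared imaging.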

[5] = biological target: T1, C-X-C chemokine receptor type 2 (Homo sapiens); assay: Antagonist activity at CXCR2 (unknown origin) expressed in HEK293T cells cotransfected with GFP assessed as inhibition of CXCL8-induced ERK1/2 phosphorylation pretreated at 10 to 30 uM followed by treated with CXCL8 by immunoblot assay; type: cell-based; conditions: filed as antagonist, dose 10-30 µM; method in brief: as §1
[6] = biological target: T2, C-X-C chemokine receptor type 2 (Homo sapiens, UniProt P25025); assay: Antagonist activity at CXCR2 (unknown origin) expressed in U2OS cells cotransfected with beta-arrestin/TEV protease fusion protein and beta-lactamase assessed as inhibition of CXCL8-induced beta arrestin2 recruitment preincubated for 30 mins followed by CXCL8 stimulation and measured after 5 hrs by FRET based fluorescence/Tango assay; type: cell-based
T2 sequence (P25025 whole entry): T1 sequence (whole entry)

[7] = biological target: T1, C-X-C chemokine receptor type 2 (Homo sapiens); assay: Antagonist activity at CXCR2 (unknown origin) expressed in HEK293T cells cotransfected with GFP assessed as inhibition of CXCL8-induced JNK phosphorylation at 10 to 30 uM post CXCL8 treatment by immunoblot assay; type: cell-based; conditions: dose 10-30 µM; method in brief: as §1
[8] = biological target: T3, Alpha-2A adrenergic receptor (Homo sapiens, UniProt P08913); assay: Inhibition of alpha 2a-adrenergic receptor (unknown origin) by radioligand binding assay
T3 sequence (P08913 whole entry): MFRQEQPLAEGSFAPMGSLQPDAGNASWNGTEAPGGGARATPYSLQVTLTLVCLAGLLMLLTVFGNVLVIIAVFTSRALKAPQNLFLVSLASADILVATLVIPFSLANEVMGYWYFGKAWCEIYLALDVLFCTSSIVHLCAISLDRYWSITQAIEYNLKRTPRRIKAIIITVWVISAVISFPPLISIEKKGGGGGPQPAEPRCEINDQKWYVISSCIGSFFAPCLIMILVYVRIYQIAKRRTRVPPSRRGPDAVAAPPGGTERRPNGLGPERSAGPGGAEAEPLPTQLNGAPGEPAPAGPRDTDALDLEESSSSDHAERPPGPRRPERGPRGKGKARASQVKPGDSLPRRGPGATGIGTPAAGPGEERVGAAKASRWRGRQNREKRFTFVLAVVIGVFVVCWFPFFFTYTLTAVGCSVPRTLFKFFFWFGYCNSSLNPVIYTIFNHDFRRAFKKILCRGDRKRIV
Method in brief: (§2)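 Secondary radioligand binding assay determining equilibrium binding affinity (Ki).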

[9] = biological target: T4, Alpha-2A adrenergic receptor (Homo sapiens) (UniProt P08913); assay: Inhibition of alpha 2a-adrenergic receptor (unknown origin) at 10 uM by radioligand binding assay relative to control
T4 sequence (whole entry): T3 sequence (P08913 whole entry)
Method in brief: (§3)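 Primary radioligand binding screen across 50 GPCRs at a single concentration of 10 μM. Compounds with ≥50% inhibition went on to secondary binding.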

[10] = system: SK-OV-3; assay: Inhibition of colony formation in human SK-OV-3 cells at 8.9 to 20 uM incubated for 7 to 10 days in presence of doxorubicin by crystal violet staining based assay; type: functional, cell-based; conditions: dose 8.9-20 µM, time 7-10 day
Method in brief: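 Colony formation: cells were seeded at 300/well, attached overnight, then treated with compounds for 7-10 days until colonies formed in DMSO wells. Colonies were stained with 0.05% crystal violet for 30 min and washed with water.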

[11] = system: U2OS; assay: Antimigratory activity against human U2OS cells overexpressing CXCR2/bla assessed as reduction in CXCL8-mediated wound closure at 10 uM incubated for 20 mins followed by CXCL8 stimulation and measured after 24 hrs by Giemsa staining based scratch wound healing assay; type: functional, cell-based; conditions: time 24.3 hrs
Method in brief: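 CXCR2-bla U2OS cells were seeded at 35000/well in DMEM with 1% FBS overnight and scratched with a pipette tip. Compounds (10 μM) were added for 20 min, then CXCL8 (60 nM) for 24 h; unstimulated wells served as control. Cells were methanol-fixed, Giemsa-stained and imaged by transmitted light. Two independent experiments were run in duplicate.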

[12] = biological target: T1, C-X-C chemokine receptor type 2 (Homo sapiens); assay: Antagonist activity at CXCR2 (unknown origin) expressed in HEK293T cells cotransfected with GFP assessed as inhibition of CXCL8-induced cJUN phosphorylation at 10 to 30 uM post CXCL8 treatment by immunoblot assay; type: cell-based; conditions: dose 10-30 µM; method in brief: as §1
[13] = biological target: T5, Translocator protein (Homo sapiens, UniProt P30536); assay: Inhibition of PBR (unknown origin) at 10 uM by radioligand binding assay relative to control; method in brief: as §3
T5 sequence (P30536 whole entry): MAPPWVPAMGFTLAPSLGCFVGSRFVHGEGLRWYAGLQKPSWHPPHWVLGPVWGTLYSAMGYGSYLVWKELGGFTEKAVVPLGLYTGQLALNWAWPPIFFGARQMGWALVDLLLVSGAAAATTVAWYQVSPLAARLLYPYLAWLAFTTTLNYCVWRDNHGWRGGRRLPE

[14] = biological target: T5, Translocator protein; assay: Inhibition of PBR (unknown origin) by radioligand binding assay; method in brief: as §2

| SMILES | IC50 [2] [µM] | IC50 [6] [µM] | other results |
| --- | --- | --- | --- |
| C[C@@H](NC(=S)Nc1sc2c(c1C(=O)OC(C)(C)C)CCOC2)c1ccccc1 | > 30 | 1.6 | Activity [1]: inactive; Activity [3]: inactive; Activity [4]: inactive; Activity [5]: Active; Activity [7]: inactive; Ki [8]: > 10 µM; inhibition [9]: 59%; inhibition [10]: Active; inhibition [11]: Active; Activity [12]: inactive; inhibition [13]: 64%; Ki [14]: > 10 µM |
| CCOC(=O)c1c(NC(=S)Nc2cnccn2)sc2c1C(C)CCC2 (stereo unspecified) | > 10 | > 10 | – |
| CCOC(=O)c1c(NC(=S)Nc2ccccc2F)sc2c1C(C)CCC2 (stereo unspecified) | 12 | 7.5 | – |
| CC1CCCc2sc(NC(=S)Nc3ccc4c(c3)OC(F)(F)O4)c(C(=O)OC(C)(C)C)c21 (stereo unspecified) | > 10 | > 10 | – |
| CCOC(=O)c1c(NC(=S)Nc2ccc(O)cc2)sc2c1C(C)CCC2 (stereo unspecified) | 11.7 | > 30 | – |
| CC(C)(C)OC(=O)c1c(NC(=S)Nc2ccccc2)sc2c1COC(C)(C)C2 | > 10 | > 10 | – |
| CCOC(=O)NC(=S)Nc1sc2c(c1C(=O)OCC)C(C)CCC2 (stereo unspecified) | > 10 | 8.7 | – |
| CCOC(=O)c1c(NC(=S)Nc2ccccc2O)sc2c1C(C)CCC2 (stereo unspecified) | > 10 | > 30 | – |
| CCOC(=O)c1c(NC(=S)Nc2ccc(N)cc2)sc2c1C(C)CCC2 (stereo unspecified) | > 10 | > 30 | – |
| CC1CCCc2sc(NC(=S)Nc3ccccc3)c(C(=O)Nc3ccccc3)c21 (stereo unspecified) | > 10 | 2.7 | – |
| CCOC(=O)c1c(NC(=S)Nc2ccccc2)sc2c1C(C)CCC2 (stereo unspecified) | > 10 | 6.4 | – |
| CC(C)(C)OC(=O)c1c(NC(=S)Nc2ccccc2)sc2c1CCOC2 | > 30 | 2.3 | – |
| CCOC(=O)c1c(NC(=S)Nc2cccc(OC)c2)sc2c1C(C)CCC2 (stereo unspecified) | 8.9 | 3 | – |
| CC1CCCc2sc(NC(=S)Nc3ccccc3)c(C(=O)NCc3ccccc3)c21 (stereo unspecified) | > 30 | 2.5 | – |
| CC1CCCc2sc(NC(=S)Nc3ccccc3)c(C(=O)O)c21 (stereo unspecified) | > 10 | 6.7 | – |
| CNC(=O)c1c(NC(=S)Nc2ccccc2)sc2c1C(C)CCC2 (stereo unspecified) | > 10 | > 10 | – |
| CC(C)OC(=O)c1c(NC(=S)Nc2ccccc2)sc2c1C(C)CCC2 (stereo unspecified) | 9.3 | 2.7 | – |
| CCOC(=O)c1c(NC(=S)Nc2ccc(OC(F)(F)F)cc2)sc2c1C(C)CCC2 (stereo unspecified) | 12.7 | 2.2 | – |
| CCOC(=O)c1c(NC(=S)Nc2ccc3c(c2)OC(F)(F)O3)sc2c1C(C)CCC2 (stereo unspecified) | 26.7 | 1.9 | – |
| CC1CCCc2sc(NC(=S)Nc3ccc(OC(C)(C)C)cc3)c(C(=O)OC(C)(C)C)c21 (stereo unspecified) | > 10 | 6.8 | – |
| CC1CCCc2sc(NC(=S)Nc3ccc(N4CCN(C)CC4)cc3)c(C(=O)OC(C)(C)C)c21 (stereo unspecified) | > 10 | > 10 | – |
| CC1CCCc2sc(NC(=S)Nc3ccc(Oc4ccccc4)cc3)c(C(=O)OC(C)(C)C)c21 (stereo unspecified) | > 10 | > 10 | – |
